Experimental data: ChEMBL document CHEMBL5385951, “Accraspiroketides A-B, Phenylnaphthacenoid-Derived Polyketides with Unprecedented [6 + 6+6 + 6] + [5 + 5] Spiro-Architecture” (2024)
In brackets after ≈: the same amount, converted by molar mass.

Key:
Format in all cases: functional
Enterococcus faecium [1] = experiment: Antibacterial activity against Enterococcus faecium clinical isolate K59-68 assessed as inhibition of bacterial growth incubated for 24 hrs by broth microdilution method
Method in brief: (§1)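 Broth microdilution per published protocols (CLSI dilution method for aerobically growing bacteria). E. faecium strains K59-68 and K60-39 are clonal complex 17 sub-cluster clinical bloodstream isolates from patients at University Hospital of North Norway. Ampicillin served as positive control and DMSO as negative control. MIC was determined from triplicate assays.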

Staphylococcus aureus = experiment: Antibacterial activity against Staphylococcus aureus ATCC 25923 assessed as inhibition of bacterial growth incubated for 24 hrs by broth microdilution method
Enterococcus faecium [2] = experiment: Antibacterial activity against Enterococcus faecium clinical isolate K60-39 assessed as inhibition of bacterial growth incubated for 24 hrs by broth microdilution method; method in brief: as §1
Enterococcus faecalis = experiment: Antibacterial activity against Enterococcus faecalis ATCC 29212 assessed as inhibition of bacterial growth incubated for 24 hrs by broth microdilution method

| SMILES | MIC (Enterococcus faecium [1]) [µg/mL] | MIC (Staphylococcus aureus) [µg/mL] | MIC (Enterococcus faecium [2]) [µg/mL] | MIC (Enterococcus faecalis) [µg/mL] |
| --- | --- | --- | --- | --- |
| COc1cc2c(c(O)c1Cl)C(=O)c1c(cc3cc(O)cc4c3c1O[C@@]41C(C)=C(C(=O)O)C(Cl)=C1Cl)C2(C)C | 1.5 (≈ 2.61 µM) | 3.1 (≈ 5.4 µM) | 4 (≈ 6.97 µM) | 3.1 (≈ 5.4 µM) |
| COc1cc2c(c(O)c1Cl)C(=O)c1c(cc3c(Cl)c(O)cc4c3c1O[C@@]41C(C)=C(C(=O)O)C(Cl)=C1Cl)C2(C)C | 1.5 (≈ 2.47 µM) | 6.3 (≈ 10.4 µM) | 4.7 (≈ 7.73 µM) | 3.1 (≈ 5.1 µM) |
| CC1(C)S[C@@H]2[C@H](NC(=O)[C@H](N)c3ccccc3)C(=O)N2[C@H]1C(=O)O [AMPICILLIN] | 1.5 (≈ 4.29 µM) | 0.5 (≈ 1.43 µM) | 25 (≈ 71.5 µM) | 1 (≈ 2.86 µM) |
